Blank lines part the entries; values can stand above or below the molecule they belong to.
Key:
[1] = biological target: T1, Proto-oncogene tyrosine-protein kinase Src (Homo sapiens, UniProt P12931); test: Binding affinity for Src protein tyrosine kinase SH2 domain using scintillation proximity binding assay (SPA)
[2] = biological target: T1, Proto-oncogene tyrosine-protein kinase Src; test: (§1) Binding affinity for Src protein tyrosine kinase SH2 domain using surface plasmon resonance (SPR) assay
[3] = biological target: T1, Proto-oncogene tyrosine-protein kinase Src; test: Binding affinity for Src SH2 domain in scintillation proximity binding assay (SPA)
[4] = biological target: T1, Proto-oncogene tyrosine-protein kinase Src; test: Binding affinity towards Src protein tyrosine kinase SH2 domain using surface plasmon resonance (SPR) assay
[5] = biological target: T1, Proto-oncogene tyrosine-protein kinase Src; test: as §1; remark: listed apart in the source
In short: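 Surface plasmon resonance with human Src SH2 domain (aa 145–251), E. coli-expressed and purified by cation exchange and gel filtration. Ligands compete for binding; IC50 reported.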

[6] = biological target: T1, Proto-oncogene tyrosine-protein kinase Src; test: Binding affinity for Src SH2 domain in scintillation proximity binding assay (SPA) - inactive
[7] = biological target: T1, Proto-oncogene tyrosine-protein kinase Src; test: Binding affinity towards Src protein tyrosine kinase SH2 domain protein using scintillation proximity binding assay (SPA)
[8] = biological target: T1, Proto-oncogene tyrosine-protein kinase Src; test: Binding affinity towards Src protein tyrosine kinase SH2 domain using scintillation proximity binding assay (SPA)

T1 sequence (P12931 2-536 limits assumed): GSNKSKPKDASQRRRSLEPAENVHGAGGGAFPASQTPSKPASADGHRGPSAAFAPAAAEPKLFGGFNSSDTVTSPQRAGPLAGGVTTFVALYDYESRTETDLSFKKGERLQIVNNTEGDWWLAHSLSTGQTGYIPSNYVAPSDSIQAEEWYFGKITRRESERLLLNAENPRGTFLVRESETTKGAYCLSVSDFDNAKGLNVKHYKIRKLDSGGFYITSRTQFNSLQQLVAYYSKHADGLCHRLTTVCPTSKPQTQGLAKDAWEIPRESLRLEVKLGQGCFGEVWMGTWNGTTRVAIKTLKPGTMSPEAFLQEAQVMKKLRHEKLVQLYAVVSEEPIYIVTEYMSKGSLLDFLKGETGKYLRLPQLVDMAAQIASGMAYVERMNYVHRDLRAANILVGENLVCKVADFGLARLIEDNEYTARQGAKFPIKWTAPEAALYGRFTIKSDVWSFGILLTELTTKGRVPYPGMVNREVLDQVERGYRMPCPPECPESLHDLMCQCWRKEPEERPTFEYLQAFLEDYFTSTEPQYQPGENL

IC50 [1]: 95 µM
Structure (SMILES): COc1cccc(C=O)c1OP(=O)(O)O

IC50 [2]: 300 µM | IC50 [3]: 80 µM
Structure (SMILES): O=Cc1ccccc1OP(=O)(O)O

IC50 [2]: 2100 µM | IC50 [3]: 600 µM
Structure (SMILES): O=Cc1cccc(OP(=O)(O)O)c1

IC50 [4]: 0.556 µM
Structure (SMILES): COC(=O)c1cc(C[C@H](NC(C)=O)C(=O)N[C@H]2CCCCN(Cc3ccc(-c4ccccc4)cc3)C2=O)ccc1C(C(=O)O)C(=O)O

IC50 [4]: 0.007 µM
Structure (SMILES): COC(=O)c1cc(C[C@@H](NC(C)=O)C(=O)N[C@H]2CCCCN(Cc3ccc(-c4ccccc4)cc3)C2=O)ccc1C(C(=O)O)C(=O)O

IC50 [5]: 5000 µM
Structure (SMILES): Cc1cc(C=O)cc(C)c1OP(=O)(O)O

IC50 [6]: Not Active
Structure (SMILES): O=C(O)CC(CC(=O)O)c1ccccc1

Structure (SMILES): CC[C@H](C)[C@H](NC(=O)[C@H](CCC(=O)O)NC(=O)[C@H](CCC(=O)O)NC(=O)[C@H](Cc1ccc(OP(=O)(O)O)cc1)NC(C)=O)C(N)=O
IC50 [2]: 0.001 µM | IC50 [3]: 0.15 µM

IC50 [3]: 39 µM
Structure (SMILES): Cc1cc(C=O)c(OP(=O)(O)O)c(C=O)c1

IC50 [7]: 190 µM
Structure (SMILES): O=C(O)C(c1ccc(O)cc1)S(=O)(=O)O (stereo not drawn)

IC50 [6]: Not Active
Structure (SMILES): O=C(O)CC(C(=O)O)c1ccccc1 (stereo not drawn)

IC50 [6]: Not Active
Structure (SMILES): CC(CC(=O)O)(CC(=O)O)c1ccccc1

IC50 [8]: 100 µM
Structure (SMILES): Cc1ccc(C(C(=O)O)C(=O)O)c(COC=O)c1

IC50 [6]: Not Active
Structure (SMILES): O=S(=O)(O)C(O)c1ccccc1 (stereo not drawn)

IC50 [3]: 385 µM
Structure (SMILES): Cc1ccc(CC(=O)O)c(C=O)c1

IC50 [8]: 192 µM
Structure (SMILES): O=C(O)C(c1ccccc1)S(=O)(=O)O (stereo not drawn)

IC50 [6]: Not Active
Structure (SMILES): O=C(O)CC(CC(=O)O)(c1ccccc1)c1ccccc1

Structure (SMILES): O=P(O)(O)Oc1ccccc1 [PHENYL DIHYDROGEN PHOSPHATE]
IC50 [2]: 5000 µM | IC50 [1]: 300 µM

IC50 [6]: Not Active
Structure (SMILES): CCC(C(N)=O)(C(=O)O)c1ccccc1 (stereo not drawn) [PHENYLETHYLMALONAMIDE -]

From ChEMBL document CHEMBL1135454, “SAR and X-ray. A new approach combining fragment-based screening and rational drug design: application to the discovery of nanomolar inhibitors of Src SH2” (J Med Chem, 2002)
